Source: ChEMBL document CHEMBL1132564, “Antitumor benzothiazoles. 7. Synthesis of 2-(4-acylaminophenyl)benzothiazoles and investigations into the role of acetylation in the antitumor activities of the parent amines” (J Med Chem, 1999)

What was measured:
[1] = test system: 786-0; experiment: In vitro antitumor activity against Renal cancer 786-0 cell lines by 6-day assay; type: functional; details: Homo sapiens, 786-0, 144 h
Summary of the method: (§1)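 NCI 60-cell-line panel, sulforhodamine B protein stain. Seeding density set per line's growth; 24 h drug-free incubation, then test agent at five 10-fold dilutions up to 10^-4 M for 6 days of exposure. Growth inhibition derived from change in protein-stain optical density; log GI50 reported.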

[2] = test system: A498; experiment: In vitro antitumor activity against Renal cancer A498 cell lines by 6-day assay; type: functional; details: Homo sapiens, A498, 144 h; summary of the method: as §1
[3] = test system: A549; experiment: In vitro antitumor activity against Non-small cell lung cancer A549/ATCC cell lines by 6-day assay; type: functional; details: Homo sapiens, A549, 144 h; summary of the method: as §1
[4] = test system: ACHN; experiment: In vitro antitumor activity against Renal cancer ACHN cell lines by 6-day assay; type: functional; details: Homo sapiens, 144 h; summary of the method: as §1
[5] = test system: CAKI-1; experiment: In vitro antitumor activity against Renal cancer CAKI-1 cell lines by 6-day assay; type: functional; details: Homo sapiens, CAKI-1, 144 h; summary of the method: as §1
[6] = test system: CCRF-CEM; experiment: In vitro antitumor activity against Leukemia CCRF-CEM cell lines by 6-day assay; type: functional; details: Homo sapiens, 144 h; summary of the method: as §1
[7] = test system: BT-549; experiment: In vitro antitumor activity against Breast cancer BT-549 cell lines by 6-day assay; type: functional; details: Homo sapiens, BT-549, 144 h; summary of the method: as §1
[8] = test system: COLO 205; experiment: In vitro antitumor activity against colon cancer COLO 205 cell lines by 6-day assay; type: functional; details: Homo sapiens, COLO 205, 144 h; summary of the method: as §1
[9] = test system: EKVX; experiment: In vitro antitumor activity against Non-small cell lung cancer EKVX cell lines by 6-day assay; type: functional; details: Homo sapiens, 144 h; summary of the method: as §1
[10] = test system: HCT-15; experiment: In vitro antitumor activity against colon cancer HCT-15 cell lines by 6-day assay; type: functional; details: Homo sapiens, HCT-15, 144 h; summary of the method: as §1
[11] = test system: HL-60; experiment: In vitro antitumor activity against Leukemia HL-60(TB) cell lines by 6-day assay; type: functional; details: Homo sapiens, HL-60, 144 h
Summary of the method: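 NCI 60-line panel screen using a sulforhodamine B protein-stain read-out. Seeding density is set by each line's growth. After a 24-h drug-free period, compound is added at five 10-fold dilutions up to 10^-4 M. Exposure lasts 6 days, and growth inhibition (GI50) is taken from the change in stain optical density.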

[12] = test system: HCT-116; experiment: In vitro antitumor activity against colon cancer HCT116 cell lines by 6-day assay; type: functional; details: Homo sapiens, HCT-116, 144 h; summary of the method: as §1
[13] = test system: HCC 2998; experiment: In vitro antitumor activity against colon cancer HCC2998 cell lines by 6-day assay; type: functional; details: Homo sapiens, HCC 2998, 144 h; summary of the method: as §1
[14] = test system: HT-29; experiment: In vitro antitumor activity against colon cancer HT-29 cell lines by 6-day assay; type: functional; details: Homo sapiens, HT-29, 144 h; summary of the method: as §1
[15] = test system: HOP-92; experiment: In vitro antitumor activity against Non-small cell lung cancer HOP92 cell lines by 6-day assay; type: functional; details: Homo sapiens, HOP-92, 144 h; summary of the method: as §1
[16] = test system: IGROV-1; experiment: In vitro antitumor activity against Ovarian cancer IGROV1 cell lines by 6-day assay; type: functional; details: Homo sapiens, IGROV-1, 144 h; summary of the method: as §1
[17] = test system: KM12; experiment: In vitro antitumor activity against colon cancer KM12 cell lines by 6-day assay; type: functional; details: Homo sapiens, KM12, 144 h; summary of the method: as §1
[18] = test system: M14; experiment: In vitro antitumor activity against melanoma M14 cell lines by 6-day assay; type: functional; details: Homo sapiens, M14, 144 h; summary of the method: as §1
[19] = test system: MCF7; experiment: In vitro antitumor activity against MCF-7 carcinoma cell line.; type: functional, cell-based; details: Homo sapiens
Summary of the method: (§2)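 MTT assay, 7-day format: 250–300 cells/well, adhered 24 h drug-free, then compound 1 pM–100 μM (n = 8), final DMSO <0.25%; RPMI 1640/10% FCS, 37 °C, 5% CO2. MTT added after exposure, 4 h, formazan dissolved in DMSO–glycine (4:1), absorbance 550 nm.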

[20] = test system: MDA-MB-468; experiment: In vitro antitumor activity against MDA-468 carcinoma cell line.; type: functional, cell-based; details: Homo sapiens; summary of the method: as §2
[21] = test system: MDA-N; experiment: In vitro antitumor activity against Breast cancer MDA-N cell lines by 6-day assay; type: functional; details: Homo sapiens, 144 h; summary of the method: as §1
[22] = test system: MDA-MB-435; experiment: In vitro antitumor activity against Breast cancer MDA-MB-435 cell lines by 6-day assay; type: functional; details: Homo sapiens, MDA-MB-435, 144 h; summary of the method: as §1
[23] = test system: MOLT-4; experiment: In vitro antitumor activity against Leukemia MOLT-4 cell lines by 6-day assay; type: functional; details: Homo sapiens, MOLT-4, 144 h; summary of the method: as §1
[24] = test system: OVCAR-8; experiment: In vitro antitumor activity against Ovarian cancer OVCAR-8 cell lines by 6-day assay; type: functional; details: Homo sapiens, OVCAR-8, 144 h; summary of the method: as §1
[25] = test system: NCI; experiment: In vitro antitumor activity against carcinoma cell lines by 6-day assay; type: functional, Homo sapiens; summary of the method: as §1
[26] = test system: NCI; experiment: In vitro antitumor activity against carcinoma cell lines by 2-day assay; type: functional, Homo sapiens
Summary of the method: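 NCI panel sulforhodamine B assay: line-specific seeding, 24 h drug-free, then five 10-fold dilutions (top 10^-4 M) for 2 days; growth inhibition from protein-stain optical density change; mean log GI50 across panel.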

[27] = test system: NCI-H23; experiment: In vitro antitumor activity against Non-small cell lung cancer NCI-H23 cell lines by 6-day assay; type: functional; details: Homo sapiens, NCI-H23, 144 h; summary of the method: as §1
[28] = test system: OVCAR-5; experiment: In vitro antitumor activity against Ovarian cancer OVCAR-5 cell lines by 6-day assay; type: functional; details: Homo sapiens, OVCAR-5, 144 h; summary of the method: as §1
[29] = test system: RPMI-8226; experiment: In vitro antitumor activity against Leukemia RPMI-8226 cell lines by 6-day assay; type: functional; details: Homo sapiens, RPMI-8226, 144 h; summary of the method: as §1
[30] = test system: SNB-19; experiment: In vitro antitumor activity against CNS cancer SNB-19 cell lines by 6-day assay; type: functional; details: Homo sapiens, SNB-19, 144 h; summary of the method: as §1
[31] = test system: SN12C; experiment: In vitro antitumor activity against Renal cancer SN12C cell lines by 6-day assay; type: functional; details: Homo sapiens, 144 h; summary of the method: as §1
[32] = test system: SF-295; experiment: In vitro antitumor activity against CNS cancer SF-295 cell lines by 6-day assay; type: functional; details: Homo sapiens, SF-295, 144 h; summary of the method: as §1
[33] = test system: SW-620; experiment: In vitro antitumor activity against colon cancer SW-620 cell lines by 6-day assay; type: functional; details: Homo sapiens, SW-620, 144 h; summary of the method: as §1
[34] = test system: SK-MEL-5; experiment: In vitro antitumor activity against melanoma SK-MEL-5 cell lines by 6-day assay; type: functional; details: Homo sapiens, SK-MEL-5, 144 h; summary of the method: as §1
[35] = test system: SNB-75; experiment: In vitro antitumor activity against CNS cancer SNB-75 cell lines by 6-day assay; type: functional; details: Homo sapiens, SNB-75, 144 h; summary of the method: as §1
[36] = test system: SK-OV-3; experiment: In vitro antitumor activity against Ovarian cancer SK-OV-3 cell lines by 6-day assay; type: functional; details: Homo sapiens, SK-OV-3, 144 h; summary of the method: as §1
[37] = test system: SK-MEL-28; experiment: In vitro antitumor activity against melanoma SK-MEL-28 cell lines by 6-day assay; type: functional; details: Homo sapiens, SK-MEL-28, 144 h; summary of the method: as §1
[38] = test system: TK-10; experiment: In vitro antitumor activity against Renal cancer TK-10 cell lines by 6-day assay; type: functional; details: Homo sapiens, TK-10, 144 h; summary of the method: as §1
[39] = test system: UO-31; experiment: In vitro antitumor activity against Renal cancer UO-31 cell lines by 6-day assay; type: functional; details: Homo sapiens, UO-31, 144 h; summary of the method: as §1
[40] = test system: UACC-257; experiment: In vitro antitumor activity against melanoma UACC-257 cell lines by 6-day assay; type: functional; details: Homo sapiens, UACC-257, 144 h; summary of the method: as §1
[41] = test system: U-251; experiment: In vitro antitumor activity against CNS cancer U251 cell lines by 6-day assay; type: functional; details: Homo sapiens, U-251, 144 h; summary of the method: as §1
[42] = test system: UACC-62; experiment: In vitro antitumor activity against melanoma UACC-62 cell lines by 6-day assay; type: functional; details: Homo sapiens, UACC-62, 144 h; summary of the method: as §1
[43] = test system: NCI-H322M; experiment: In vitro antitumor activity against Non-small cell lung cancer NCI-H322M cell lines by 6-day assay; type: functional; details: Homo sapiens, 144 h; summary of the method: as §1
[44] = test system: RXF 393; experiment: In vitro antitumor activity against Renal cancer RXF393 cell lines by 6-day assay; type: functional; details: Homo sapiens, RXF 393, 144 h; summary of the method: as §1
[45] = test system: SF-268; experiment: In vitro antitumor activity against CNS cancer SF-268 cell lines by 6-day assay; type: functional; details: Homo sapiens, SF-268, 144 h; summary of the method: as §1
[46] = test system: DU-145; experiment: In vitro antitumor activity against Prostate cancer DU145 cell lines by 6-day assay; type: functional; details: Homo sapiens, DU-145, 144 h; summary of the method: as §1
[47] = test system: K562; experiment: In vitro antitumor activity against Leukemia K-562 cell lines by 6-day assay; type: functional; details: Homo sapiens, K562, 144 h; summary of the method: as §1
[48] = test system: SR; experiment: In vitro antitumor activity against Leukemia SR cell lines by 6-day assay; type: functional; details: Homo sapiens, 144 h; summary of the method: as §1

Nc1ccc(-c2nc3ccccc3s2)cc1Br
GI50 [1]: 66.1 µM | GI50 [2]: 0.191 µM | GI50 [3]: > 100 µM | GI50 [4]: 44.7 µM | GI50 [5]: > 100 µM | GI50 [6]: 40.7 µM | GI50 [7]: 57.5 µM | GI50 [8]: < 0.01 µM | GI50 [9]: 81.3 µM | GI50 [10]: 31.6 µM | GI50 [11]: 9.55 µM | GI50 [12]: < 0.01 µM | GI50 [13]: < 0.01 µM | GI50 [14]: 24.5 µM | GI50 [15]: 40.7 µM | GI50 [16]: < 0.01 µM | GI50 [17]: 69.2 µM | GI50 [18]: 64.6 µM | IC50 [19]: < 0.001 µM | IC50 [20]: < 0.001 µM | GI50 [21]: > 100 µM | GI50 [22]: 97.7 µM | GI50 [23]: 46.8 µM | GI50 [24]: 43.7 µM | Mean log GI50 [25]: -5.01 M | Mean log GI50 [26]: -4.67 M | GI50 [27]: 28.8 µM | GI50 [28]: < 0.01 µM | GI50 [29]: > 100 µM | GI50 [30]: 47.9 µM | GI50 [31]: > 100 µM | GI50 [32]: 42.7 µM | GI50 [33]: 45.7 µM | GI50 [34]: 15.8 µM | GI50 [35]: > 100 µM | GI50 [36]: 58.9 µM | GI50 [37]: > 100 µM | GI50 [38]: < 0.01 µM | GI50 [39]: 32.4 µM | GI50 [40]: < 0.01 µM | GI50 [41]: 37.2 µM | GI50 [42]: < 0.01 µM | GI50 [43]: > 100 µM | GI50 [44]: 40.7 µM | GI50 [45]: 34.7 µM | GI50 [46]: > 100 µM | GI50 [47]: > 100 µM | GI50 [48]: 47.9 µM
